Results from different studies.
Protocols differ between the studies behind these lines.
Target: Serine/threonine-protein kinase 32B (STK32B, Homo sapiens, UniProt Q9NY57)

| test | conditions | remaining binding | SMILES |
| --- | --- | --- | --- |
| binding, competition with immobilised ligand | 1 µM | 92% | CCN1CCN(Cc2ccc(C(=O)Nc3ccc(C)c(Oc4ccc5c(c4)CC(=O)N5)c3)cc2C(F)(F)F)CC1 |
| binding, competition with immobilised ligand | 1 µM | 100% | COc1cnc(Nc2cccc(S(N)(=O)=O)c2)nc1N1CCN(c2ccccc2)CC1 |
| binding | 1 µM | 100% | Cc1cnn2ncc(-c3ccnc(N(C)C)n3)c2c1 |
| binding, competition with immobilised ligand | 10 µM | 100% | c1cncc(-c2cccc(Nc3nccc(NC4CCCCC4)n3)c2)c1 |
| cell-free assay, competition with immobilised ligand | 0.1 µM | 93% | CS(=O)(=O)N1CCCC(NC(=O)[C@H](CCC2CCCCC2)NC(=O)c2ccc(CNC(=O)c3cnc4ccccn34)cc2)C1 (stereo partly drawn) |
| binding | 1 µM | 89% | C[C@@H]1CCN(c2nccc(-c3cnn4ncccc34)n2)C1 |
| binding, competition with immobilised ligand | 0.1 µM | 99% | C[C@@H](c1ccc(-n2cnc3c(N)ncnc32)cc1)N1CCc2nn(C)c(Cc3ccccc3)c2C1=O |
| binding, competition with immobilised ligand | 1 µM | 77% | O=C(NCC1CCOCC1)c1n[nH]cc1NC(=O)c1c(F)cccc1F |
| binding | 1 µM | 96% | N[C@@H]1CCN(c2nccc(-c3cnn4ncccc34)n2)C1 |
| cell-free assay, competition with immobilised ligand | 1 µM | 100% | C[C@H](c1cccc(C#N)c1)n1cc(Cl)cc(C(N)=O)c1=N |
| binding, competition with immobilised ligand | 1 µM | 100% | Cc1cnc(Nc2ccc(C(=O)N3CCC(N4CCCC4)CC3)cc2)nc1-c1cc2ccccc2s1 |
| binding, competition with immobilised ligand | 5 µM | 97% | FC(F)(F)Oc1cccc(-c2cnc3ccc(-c4ccncc4)nn23)c1 |
| cell-free assay, competition with immobilised ligand | 1 µM | 100% | O=C1NC(c2ccccn2)Sc2ccccc21 (stereo not drawn) |
| binding | 1 µM | 87% | CN(CCCC(F)(F)F)c1nccc(-c2cnn3ncccc23)n1 |
| cell-free assay, competition with immobilised ligand | 1 µM | 87% | O=C(Nc1cnc(Oc2ccc(F)cc2)nc1)N1CCc2ncccc2[C@@H]1c1ccc(F)cc1 |
| binding, competition with immobilised ligand | 1 µM | 100% | O=C(NCCCN1CCOCC1)c1ccc(Nc2ncc(Cl)c(-c3ccc(Cl)s3)n2)cc1 |
| binding | 1 µM | 100% | CN(C)c1ncc(F)c(-c2cnn3ncccc23)n1 |
| cell-free assay, competition with immobilised ligand | 0.1 µM | 97% | CNC(=O)c1ccc(Nc2ncc(C(F)(F)F)c(NCc3nccnc3N(C)S(C)(=O)=O)n2)cc1 |
| binding | 1 µM | 100% | CC1CCCN1c1nccc(-c2cnn3ncccc23)n1 (stereo not drawn) |
| binding, competition with immobilised ligand | 1 µM | 100% | O=C(c1ccc(Nc2ncc(Cl)c(-c3cc4ccccc4s3)n2)cc1)N1CCC(N2CCCC2)CC1 |
| cell-free assay, competition with immobilised ligand | 1 µM | 100% | CC1=C(C#N)[C@@H](c2ccc3[nH]nc(C)c3c2)C(C#N)=C(c2ccc(Cl)cc2)N1 |
